Results published in ChEMBL document CHEMBL1126720 (J Med Chem, 1993).

Key:
[1] = Hypersensitivity factor is the ratio of IC50(AA8) to IC50(UV4) under aerobic conditions; format: functional
Summary of the method: (§1)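 Log-phase AA8 (200 viable cells/well) or UV4 (300 viable cells/well) cells with 5000 lethally irradiated AA8 feeder cells per well, in α-MEM with 10% heat-inactivated fetal calf serum. Cell mass read after 72-78 h by methylene blue protein staining and absorbance. IC50 = concentration reducing cell mass to 50% of the mean of 8 same-plate controls; means of at least 3 determinations ± SEM. Hypersensitivity factor = aerobic IC50(AA8)/IC50(UV4).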

[2] = (§2) Cytotoxicity was measured for 90% kill in UV4 cells under aerobic conditions; format: functional, Cricetulus griseus
Summary of the method: (§3)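 Clonogenic assay in magnetically stirred 10-mL suspensions of late log-phase UV4 cells at 2×10^6 cells/mL, 37 °C, continuously gassed with 5% CO2 in air or N2; samples removed periodically across a range of drug concentrations. CT10 (concentration × time for 10% survival) taken from survival curves; hypoxic selectivity = ratio of aerobic to hypoxic CT10.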

[3] = Growth inhibition against CHO-derived cell line AA8; format: functional, cell-based, Cricetulus griseus; summary of the method: as §1
[4] = Ratio of aerobic CT10 to that of hypoxic CT10 (for a 1-h exposure); format: functional; summary of the method: as §3
UV4 = test: as §2; format: functional; details: Cricetulus griseus; summary of the method: as §3
[5] = Ratio of aerobic CT10 to that of hypoxic CT10; format: functional; summary of the method: as §3
[6] = Growth inhibition against CHO-derived cell line AA8 (Non toxic at solubility limit) [RB6145 used as positive control]; format: functional, cell-based, Cricetulus griseus; summary of the method: as §1
[7] = Hypersensitivity factor is the ratio of IC50(AA8) to IC50(UV4) under aerobic conditions; ND = Nontoxic at the solubility level; format: functional; summary of the method: as §1
[8] = Cricetulus griseus, CHO-derived

Row | Molecule | HF ratio [1] | IC50 ([3]; cho-derived) | also measured
1 | O=[N+]([O-])c1nccn1CC(O)CNCCBr (stereo not given) | 5.9 |  | CT10 [2]: 6600 µM·h; IC50 [3, 8]: 145 µM; Ratio [4]: 50
2 | CCN(CC)CCN | 0.99 |  | IC50 [3, 8]: 19000 µM
3 | ClCCNCCNCCCl | 29 |  | IC50 [3, 8]: 30 µM
4 | CCNCCNCC | 0.7 |  | IC50 [3, 8]: 2400 µM
5 | Bis (2,4-pentanedionato) (N,N'-bis(2-chloroethyl)ethylenediamine)cobalt(III) Percholate [listing 1 of 2 here] |  | 890 µM | 
6 | Bis (2,4-pentanedionato) (N,N'-bis(2-chloroethyl)ethylenediamine)cobalt(III) Percholate [listing 2 of 2 here] | 14 |  | CT10 (UV4): 21500 µM·h; Ratio [5]: 1.6
7 | Bis (2,4-pentanedionato) (N,N'-bis(2-diethylethylenediamine)cobalt(III) Percholate [listing 1 of 2 here] |  |  | IC50 [6]: > 5000 µM
8 | Bis (2,4-pentanedionato) (N,N'-bis(2-diethylethylenediamine)cobalt(III) Percholate [listing 2 of 2 here] |  |  | HF ratio [7]: Nontoxic
9 | Bis (2,4-pentanedionato) (N,N-bis(2-chloroethyl)ethylenediamine)cobalt(III) Percholate [listing 1 of 2 here] |  | 3.1 µM | 
10 | Bis (2,4-pentanedionato) (N,N-bis(2-chloroethyl)ethylenediamine)cobalt(III) Percholate [listing 2 of 2 here] | 64 |  | CT10 (UV4): 0.64 µM·h; Ratio [5]: 1.9
11 | Bis (2,4-pentanedionato) (N,N-diethylethylenediamine)cobalt(III) Percholate [listing 1 of 2 here] |  | 34 µM | 
12 | Bis (2,4-pentanedionato) (N,N-diethylethylenediamine)cobalt(III) Percholate [listing 2 of 2 here] | 0.9 |  | 
13 | Bis (3-chlorol-2,4-pentanedionato) (N,N-bis(2-chloroethyl)ethylenediamine)cobalt(III) Percholate [listing 1 of 2 here] |  | 26 µM | 
14 | Bis (3-chlorol-2,4-pentanedionato) (N,N-bis(2-chloroethyl)ethylenediamine)cobalt(III) Percholate [listing 2 of 2 here] | 13 |  | 
15 | Bis (3-ethyl-2,4-pentanedionato) (N,N'-bis(2-chloroethyl)ethylenediamine)cobalt(III) Percholate [listing 1 of 2 here] |  | 139 µM | 
16 | Bis (3-ethyl-2,4-pentanedionato) (N,N'-bis(2-chloroethyl)ethylenediamine)cobalt(III) Percholate [listing 2 of 2 here] | 4.8 |  | 
17 | Bis (3-ethyl-2,4-pentanedionato) (N,N-bis(2-chloroethyl)ethylenediamine)cobalt(III) Percholate [listing 1 of 2 here] |  | 2.3 µM | 
18 | Bis (3-ethyl-2,4-pentanedionato) (N,N-bis(2-chloroethyl)ethylenediamine)cobalt(III) Percholate [listing 2 of 2 here] | 20 |  | CT10 (UV4): 0.51 µM·h; Ratio [5]: 4.9
19 | Bis (3-methyl-2,4-pentanedionato) (N,N'-bis(2-chloroethyl)ethylenediamine)cobalt(III) Percholate [listing 1 of 2 here] |  | 650 µM | 
20 | Bis (3-methyl-2,4-pentanedionato) (N,N'-bis(2-chloroethyl)ethylenediamine)cobalt(III) Percholate [listing 2 of 2 here] | 2.7 |  | CT10 (UV4): > 2720 µM·h; Ratio [5]: > 1
21 | Bis (3-methyl-2,4-pentanedionato) (N,N-bis(2-chloroethyl)ethylenediamine)cobalt(III) Percholate [listing 1 of 2 here] |  | 4.6 µM | 
22 | Bis (3-methyl-2,4-pentanedionato) (N,N-bis(2-chloroethyl)ethylenediamine)cobalt(III) Percholate [listing 2 of 2 here] | 48 |  | CT10 (UV4): 2.4 µM·h; Ratio [5]: 20
23 | Bis (3-n-propyl-2,4-pentanedionato) (N,N-bis(2-chloroethyl)ethylenediamine)cobalt(III) Percholate [listing 1 of 2 here] |  | 1.35 µM | 
24 | Bis (3-n-propyl-2,4-pentanedionato) (N,N-bis(2-chloroethyl)ethylenediamine)cobalt(III) Percholate [listing 2 of 2 here] |  | 18.5 µM | 
